In ChEMBL document CHEMBL3297682, “Synthesis and anticancer activity of γ-(triazolyl ethylidene)butenolides and polyfunctional pyrrolinones” (Eur J Med Chem, 2014):
Calls of active or inactive are those of the source. The rule behind the calls is not given here.

What was measured:
[1] = system: PC-3; assay: Antiproliferative activity against human PC3 cells after 24 hrs by MTT assay; type: functional, cell-based; settings: PC-3, 24 h
Procedure, shortened: (§1)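 1×10^4 cells/well seeded in DMEM with 10% FBS and antibiotic-antimycotic, grown 24 h at 37 °C under 5% CO2. Compounds diluted in phenol red-free DMEM with 2% FBS and given for 24 h, with vehicle control. MTT (5 mg/mL, 20 µL) added for 3 h. Formazan dissolved in DMSO, absorbance read at 570 nm. IC50 is the concentration giving 50% growth inhibition.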

[2] = system: HEK293; assay: Cytotoxicity against human HEK293 cells after 24 hrs by MTT assay; type: cell-based; settings: HEK293, 24 h; procedure, shortened: as §1
[3] = system: MCF7; assay: Antiproliferative activity against human MCF7 cells after 24 hrs by MTT assay; type: functional, cell-based; settings: MCF7, 24 h; procedure, shortened: as §1
[4] = system: MDA-MB-231; assay: Antiproliferative activity against human MDA-MB-231 cells after 24 hrs by MTT assay; type: functional, cell-based; settings: MDA-MB-231, 24 h; procedure, shortened: as §1
[5] = system: U-937; assay: Antiproliferative activity against human U937 cells after 24 hrs by MTT assay; type: functional, cell-based; settings: U-937, 24 h; procedure, shortened: as §1
[6] = system: HCT-116; assay: Antiproliferative activity against human HCT116 cells after 24 hrs by MTT assay; type: functional, cell-based; settings: HCT-116, 24 h; procedure, shortened: as §1
[7] = system: HCT-116; assay: Induction of cell cycle arrest in human HCT116 cells assessed as accumulation at subG1 phase at IC50 concentration measured after 24 hrs by propidium iodide staining based flow cytometry; type: functional
Procedure, shortened: (§2)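 1×10^6 cells seeded in six-well plates and treated 24 h. Floating and trypsinized adherent cells pooled and fixed in 70% ethanol. Cells washed in PBS, then stained 30 min at room temperature in the dark with 30 µg/mL propidium iodide in PBS containing RNase A. DNA content measured by flow cytometry.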

[8] = system: MCF7; assay: Induction of cell cycle arrest in human MCF7 cells assessed as accumulation at subG1 phase at IC50 concentration measured after 24 hrs by propidium iodide staining based flow cytometry; type: functional; procedure, shortened: as §2
[9] = system: MDA-MB-231; assay: Induction of cell cycle arrest in human MDA-MB-231 cells assessed as accumulation at subG1 phase at IC50 concentration measured after 24 hrs by propidium iodide staining based flow cytometry; type: functional; procedure, shortened: as §2
[10] = system: PC-3; assay: Induction of cell cycle arrest in human PC3 cells assessed as accumulation at subG1 phase at IC50 concentration measured after 24 hrs by propidium iodide staining based flow cytometry; type: functional; procedure, shortened: as §2
[11] = system: MDA-MB-231; assay: Induction of reactive oxygen species production in human MDA-MB-231 cells after 24 hrs by DCFH-DA dye based flow cytometry; type: functional, cell-based
Procedure, shortened: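 MDA-MB-231 cells (1×10^6) seeded 24 h in six-well plates, then treated 24 h. Cells harvested, washed in PBS and fixed in absolute methanol. Cells resuspended in PBS with 15 µg/mL DCFH-DA for 30 min in the dark, then pelleted, taken up in PBS, and fluorescence read by flow cytometry.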

[12] = system: U-937; assay: Induction of cell cycle arrest in human U937 cells assessed as accumulation at subG1 phase at IC50 concentration measured after 24 hrs by propidium iodide staining based flow cytometry; type: functional; procedure, shortened: as §2

| SMILES | IC50 [1] [µM] | IC50 [2] [µM] | IC50 [3] [µM] | IC50 [4] [µM] | IC50 [5] [µM] | IC50 [6] [µM] | Activity [7] | Activity [8] | Activity [9] | Activity [10] | Activity [11] | Activity [12] |
| --- | --- | --- | --- | --- | --- | --- | --- | --- | --- | --- | --- | --- |
| CCCCCCc1cn(C/C=C2\OC(=O)C(OC)=C2OC)nn1 | > 100 | > 100 | > 100 | 74.7 | > 100 | > 100 | – | – | – | – | – | – |
| COC1=C(OC)C(O)(CCn2cc(-c3ccccc3)nn2)NC1=O (centres undefined) | 35.3 | 62 | 22.6 | 18.3 | 20.3 | 46.3 | Active | Active | Active | Active | Active | Active |
| COC1=C(OC)/C(=C/Cn2cc(Cc3ccccc3)nn2)OC1=O | > 100 | > 100 | > 100 | > 100 | > 100 | > 100 | – | – | – | – | – | – |
| O=C1O/C(=C\Cn2cc(C3=CCCCC3)nn2)C(OCc2ccccc2)=C1OCc1ccccc1 | 55.6 | > 100 | > 100 | > 100 | > 100 | > 100 | – | – | – | – | – | – |
| COC1=C(OC)/C(=C/Cn2cc(-c3ccc(C(C)(C)C)cc3)nn2)OC1=O | > 100 | > 100 | > 100 | > 100 | 30 | > 100 | – | – | – | – | – | – |
| CCCCCC(O)c1cn(C/C=C2\OC(=O)C(OC)=C2OC)nn1 (centres undefined) | > 100 | 80 | > 100 | 35.5 | > 100 | > 100 | – | – | – | – | – | – |
| CC(C)(C)c1ccc(-c2cn(CCC3(O)C(OCc4ccccc4)=C(OCc4ccccc4)C(=O)N3CCc3ccccc3)nn2)cc1 (centres undefined) | 65.5 | 71 | 32 | > 100 | 60.2 | > 100 | – | – | – | – | – | – |
| O=C1O/C(=C\Cn2cc(-c3ccccn3)nn2)C(OCc2ccccc2)=C1OCc1ccccc1 | > 100 | > 100 | > 100 | > 100 | 70.2 | > 100 | – | – | – | – | – | – |
| COC1=C(OC)/C(=C/Cn2cc(-c3ccccn3)nn2)OC1=O | > 100 | > 100 | > 100 | > 100 | > 100 | > 100 | – | – | – | – | – | – |
| CCCc1cn(CCC2(O)C(OCc3ccccc3)=C(OCc3ccccc3)C(=O)N2CCC)nn1 (centres undefined) | 35 | 90 | > 100 | > 100 | > 100 | > 100 | – | – | – | – | – | – |
| CCCCCCCCN1C(=O)C(OCc2ccccc2)=C(OCc2ccccc2)/C1=C/Cn1cc(-c2ccccn2)nn1 | > 100 | 83 | 46.2 | > 100 | 90.2 | > 100 | – | – | – | – | – | – |
| CCCCCCCCN1C(=O)C(OCc2ccccc2)=C(OCc2ccccc2)C1(O)CCn1cc(-c2ccccn2)nn1 (centres undefined) | 80.3 | > 100 | 24.3 | > 100 | 84.2 | > 100 | – | – | – | – | – | – |
| CCCc1cn(C/C=C2\OC(=O)C(OCc3ccccc3)=C2OCc2ccccc2)nn1 | > 100 | > 100 | > 100 | > 100 | > 100 | > 100 | – | – | – | – | – | – |
| COC1=C(OC)/C(=C/Cn2cc(CCCCO)nn2)OC1=O | > 100 | > 100 | 35 | 87.5 | > 100 | > 100 | – | – | – | – | – | – |
| CCCc1cn(C/C=C2/C(OCc3ccccc3)=C(OCc3ccccc3)C(=O)N2CCC)nn1 | > 100 | 82 | 66.8 | > 100 | 80.5 | > 100 | – | – | – | – | – | – |
| O=C1O/C(=C\Cn2cc(C3CC3)nn2)C(OCc2ccccc2)=C1OCc1ccccc1 | > 100 | > 100 | > 100 | > 100 | > 100 | > 100 | – | – | – | – | – | – |

| SMILES | IC50 [1] [µM] | IC50 [2] [µM] | IC50 [3] [µM] | IC50 [4] [µM] | IC50 [5] [µM] | IC50 [6] [µM] | Activity [7] | Activity [8] | Activity [9] | Activity [10] | Activity [11] | Activity [12] |
| --- | --- | --- | --- | --- | --- | --- | --- | --- | --- | --- | --- | --- |
| O=C1O/C(=C\Cn2cc(Cc3ccccc3)nn2)C(OCc2ccccc2)=C1OCc1ccccc1 | 71.3 | 70 | 40 | 29.2 | > 100 | 83.1 | – | – | – | – | Active | – |
| COC1=C(OC)/C(=C/Cn2cc(CO)nn2)OC1=O | > 100 | > 100 | 35 | > 100 | > 100 | > 100 | – | – | – | – | – | – |
| O=C1NC(O)(CCn2cc(-c3ccccc3)nn2)C(OCc2ccccc2)=C1OCc1ccccc1 (centres undefined) | > 100 | > 100 | 20.5 | 21.1 | 21.5 | 53.4 | Active | Active | Active | Active | Active | Active |
| CC/C(=C(\c1ccccc1)c1ccc(OCCN(C)C)cc1)c1ccccc1 [TAMOXIFEN] | 7 | 50 | 6 | 14 | – | – | – | – | – | – | – | – |
| O=C1O/C(=C\Cn2cc(CCCCO)nn2)C(OCc2ccccc2)=C1OCc1ccccc1 | > 100 | > 100 | 53.6 | > 100 | > 100 | > 100 | – | – | – | – | – | – |
| O=C1O/C(=C\Cn2cc(-c3ccccc3)nn2)C(OCc2ccccc2)=C1OCc1ccccc1 | > 100 | > 100 | > 100 | 44 | > 100 | > 100 | – | – | – | – | – | – |
| O=C1NC(O)(CCn2cc(C3=CCCCC3)nn2)C(OCc2ccccc2)=C1OCc1ccccc1 (centres undefined) | 67.2 | 70 | > 100 | 13.1 | > 100 | > 100 | – | – | – | – | Active | – |
| CCCCCc1cn(C/C=C2\OC(=O)C(OCc3ccccc3)=C2OCc2ccccc2)nn1 | > 100 | > 100 | > 100 | > 100 | > 100 | > 100 | – | – | – | – | – | – |
| COC1=C(OC)/C(=C/Cn2cc(C3CC3)nn2)OC1=O | > 100 | > 100 | > 100 | > 100 | > 100 | > 100 | – | – | – | – | – | – |
| CCCCc1cn(C/C=C2\OC(=O)C(OCc3ccccc3)=C2OCc2ccccc2)nn1 | > 100 | > 100 | > 100 | > 100 | > 100 | 64.3 | – | – | – | – | – | – |
| O=C1NC(O)(CCn2cc(Cc3ccccc3)nn2)C(OCc2ccccc2)=C1OCc1ccccc1 (centres undefined) | > 100 | 86 | 39.2 | > 100 | > 100 | 51.2 | – | – | – | – | – | – |
| COC1=C(OC)/C(=C/Cn2cc(-c3ccccc3)nn2)OC1=O | > 100 | > 100 | > 100 | > 100 | > 100 | > 100 | – | – | – | – | – | – |
| CC(C)(C)c1ccc(-c2cn(C/C=C3\OC(=O)C(OCc4ccccc4)=C3OCc3ccccc3)nn2)cc1 | > 100 | > 100 | > 100 | 51.2 | > 100 | > 100 | – | – | – | – | – | – |
| CC(C)(C)c1ccc(-c2cn(CCC3(O)NC(=O)C(OCc4ccccc4)=C3OCc3ccccc3)nn2)cc1 (centres undefined) | 43 | > 100 | 25.1 | > 100 | 56.5 | > 100 | – | – | – | – | – | – |
| Cc1ccc(-c2cn(CCC3(O)NC(=O)C(OCc4ccccc4)=C3OCc3ccccc3)nn2)cc1 (centres undefined) | 84.2 | 45 | 24 | 82.2 | 54 | 74.3 | – | – | – | – | – | – |
| Cc1ccc(-c2cn(C/C=C3\OC(=O)C(OCc4ccccc4)=C3OCc3ccccc3)nn2)cc1 | > 100 | > 100 | > 100 | > 100 | > 100 | > 100 | – | – | – | – | – | – |
